ChEMBL document CHEMBL1121504, “Aporphines. 31. Synthesis and antitumor activity of aporphine nitrogen mustards” (1980)

Tests used:
Mus musculus [1] = test: (§1) Antitumor activity against intraperitoneally implanted lymphoid leukemia (LE1210) tumor system at dose 100 mg/kg; type: functional; settings: route intraperitoneal
Outline: (§2)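 Murine-screen tumor implanted intraperitoneally and treated at the listed mg/kg doses under standard NCI protocols. Activity is read out as T/C, the treated-to-control ratio.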

Mus musculus [2] = test: Antitumor activity against intraperitoneally implanted lymphoid leukemia (LE1210) tumor system at dose 12.5 mg/kg; type: functional; settings: route intraperitoneal; outline: as §2
Mus musculus [3] = test: (§3) Antitumor activity against intraperitoneally implanted lymphoid leukemia (LE1210) tumor system at dose 25 mg/kg; type: functional; settings: route intraperitoneal; outline: as §2
Mus musculus [4] = test: (§4) Antitumor activity against intraperitoneally implanted lymphoid leukemia (LE1210) tumor system at dose 50 mg/kg; type: functional; settings: route intraperitoneal; outline: as §2
Mus musculus [5] = test: Antitumor activity against intraperitoneally implanted lymphoid leukemia (LE1210) tumor system at dose 6.25 mg/kg; type: functional; settings: route intraperitoneal; outline: as §2
P388 [6] = test: Antitumor activity against intraperitoneally implanted lymphocytic leukemia (P388) system at dose 16 mg/kg; type: functional, Mus musculus; settings: route intraperitoneal; outline: as §2
P388 [7] = test: Antitumor activity against intraperitoneally implanted lymphocytic leukemia (P388) system at dose 4 mg/kg; type: functional, Mus musculus; settings: route intraperitoneal; outline: as §2
P388 [8] = test: Antitumor activity against intraperitoneally implanted lymphocytic leukemia (P388) system at dose 8 mg/kg; type: functional, Mus musculus; settings: route intraperitoneal; outline: as §2
[9] = Antitumor activity against intracerebrally implanted ependymoblastoma (EM) tumor system at dose 16 mg/kg; type: functional
Outline: (§5)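 Tumor implanted […] and treated at the listed mg/kg doses under standard NCI protocols. Activity is read out as T/C, the treated-to-control ratio.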

[10] = Antitumor activity against intracerebrally implanted ependymoblastoma (EM) tumor system at dose 4 mg/kg; type: functional; outline: as §5
[11] = Antitumor activity against intracerebrally implanted ependymoblastoma (EM) tumor system at dose 8 mg/kg; type: functional; outline: as §5
P388 [12] = test: Antitumor activity against intraperitoneally implanted P388 lymphocytic leukemia (P388) system at dose 12.5 mg/kg; type: functional, Mus musculus; settings: route intraperitoneal; outline: as §2
P388 [13] = test: Antitumor activity against intraperitoneally implanted P388 lymphocytic leukemia (P388) system at dose 25 mg/kg; type: functional, Mus musculus; settings: route intraperitoneal; outline: as §2
P388 [14] = test: Antitumor activity against intraperitoneally implanted P388 lymphocytic leukemia (P388) system at dose 3.13 mg/kg; type: functional, Mus musculus; settings: route intraperitoneal; outline: as §2
P388 [15] = test: Antitumor activity against intraperitoneally implanted P388 lymphocytic leukemia (P388) system at dose 6.25 mg/kg; type: functional, Mus musculus; settings: route intraperitoneal; outline: as §2
B16 [16] = test: Antitumor activity against B16 melanoma tumor system at dose 12.5 mg/kg; type: functional, Mus musculus
Outline: (§6)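 B16 melanocarcinoma assay run at the listed mg/kg doses under standard NCI protocols. Activity is read out as T/C, the treated-to-control ratio.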

B16 [17] = test: Antitumor activity against B16 melanoma tumor system at dose 25 mg/kg; type: functional, Mus musculus; outline: as §6
B16 [18] = test: Antitumor activity against B16 melanoma tumor system at dose 50 mg/kg; type: functional, Mus musculus; outline: as §6
B16 [19] = test: Antitumor activity against intracerebrally implanted B16 melanoma tumor system at dose 16 mg/kg; type: functional, Mus musculus; outline: as §5
B16 [20] = test: Antitumor activity against intracerebrally implanted B16 melanoma tumor system at dose 8 mg/kg; type: functional, Mus musculus; outline: as §5
L1210 [21] = test: as §1; type: functional, Mus musculus; settings: route intraperitoneal; outline: as §2
L1210 [22] = test: as §3; type: functional, Mus musculus; settings: route intraperitoneal; outline: as §2
L1210 [23] = test: as §4; type: functional, Mus musculus; settings: route intraperitoneal; outline: as §2
P388 [24] = test: Antitumor activity against intraperitoneally implanted lymphocytic leukemia (P388) system at dose 12.5 mg/kg; type: functional, Mus musculus; settings: route intraperitoneal; outline: as §2
P388 [25] = test: Antitumor activity against intraperitoneally implanted lymphocytic leukemia (P388) system at dose 25 mg/kg; type: functional, Mus musculus; settings: route intraperitoneal; outline: as §2
P388 [26] = test: Antitumor activity against intraperitoneally implanted lymphocytic leukemia (P388) system at dose 50 mg/kg; type: functional, Mus musculus; settings: route intraperitoneal; outline: as §2
P388 [27] = test: Antitumor activity against intraperitoneally implanted lymphocytic leukemia (P388) system at dose 6.25 mg/kg; type: functional, Mus musculus; settings: route intraperitoneal; outline: as §2
[28] = Antitumor activity against intracerebrally implanted ependymoblastoma (EM) tumor system at dose 12.5 mg/kg; type: functional; outline: as §5
[29] = Antitumor activity against intracerebrally implanted ependymoblastoma (EM) tumor system at dose 25 mg/kg; type: functional; outline: as §5
[30] = Antitumor activity against intracerebrally implanted ependymoblastoma (EM) tumor system at dose 50 mg/kg; type: functional; outline: as §5

## COc1cc2c3c(c1)-c1c(ccc(OC)c1OC)CC3N(CCN(CCCl)CCCl)CC2 (stereo not given)
Mus musculus [1]
  T/C: 87
Mus musculus [2]
  T/C: 98
Mus musculus [3]
  T/C: 101
Mus musculus [4]
  T/C: 101
Mus musculus [5]
  T/C: 101
P388 [6]
  T/C: 113
P388 [7]
  T/C: 106
P388 [8]
  T/C: 127
[9]
  T/C: 108
[10]
  T/C: 108
[11]
  T/C: 104

## COc1ccc2c(c1O)-c1cc(O)cc3c1C(C2)N(C(=O)CN(CCCl)CCCl)CC3 (stereo not given)
P388 [12]
  T/C: 158
P388 [13]
  T/C: 114
P388 [14]
  T/C: 130
P388 [15]
  T/C: 149

## COc1ccc2c(c1OC(C)=O)-c1cc(O)cc3c1C(C2)N(C(=O)CN(CCCl)CCCl)CC3 (stereo not given)
B16 [16]
  T/C: 134
B16 [17]
  T/C: 135
B16 [18]
  T/C: 170
B16 [19]
  T/C: 102
B16 [20]
  T/C: 111
L1210 [21]
  T/C: 88
L1210 [22]
  T/C: 136
L1210 [23]
  T/C: 127
P388 [24]
  T/C: 174
P388 [25]
  T/C: 168
P388 [26]
  T/C: 130
P388 [27]
  T/C: 143
[28]
  T/C: 94
[29]
  T/C: 99
[30]
  T/C: 86
